Test results published in ChEMBL document CHEMBL3526050, “Elucidation of the metabolic pathways and the resulting multiple metabolites of almorexant, a dual orexin receptor antagonist, in humans” (Drug Metab Dispos, 2013).

How the values were obtained:
[1] = Drug level in feces of healthy human treated with [14C]almorexant at 200 mg, po dosed as single dose; type: ADME, organism-based; settings: in vivo
Outline: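 Feces pooled by weight across 6 subjects (0–48 to 192–332 h) and extracted three times with acetonitrile, then dried and reconstituted. Analyzed by radio-LC-MS/MS with a methanol/acetonitrile gradient and scintillation-counted fractions. Procedural recovery was 73.0%. Reported as percent of administered radioactive dose.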

[2] = tested on: Homo sapiens; assay: Cmax in healthy human assessed as total radioactivity at 200 mg, po dosed as single dose; type: ADME, organism-based; set-up: dose 200 mg, route oral; settings: in vivo
Outline: (§1)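 Six fasted healthy male subjects given one oral capsule of 200 mg almorexant with about 84 µCi 14C. EDTA blood taken pre-dose to 240 h. Whole blood (solubilized, peroxide-treated) and plasma counted in triplicate by liquid scintillation. Noncompartmental PK: Cmax/Tmax read directly, linear trapezoidal AUC extrapolated via λz, t1/2 = ln2/λz. Geometric mean (95% CI), Tmax median (range).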

[3] = Half life in healthy human at 200 mg, po dosed as single dose; type: ADME, organism-based; settings: in vivo
Outline: (§2)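 Plasma parent and metabolites M3, M5, M6, M8 after one 200 mg oral 14C dose in 6 fasted male subjects, sampled 0.17–240 h. Validated LC-MS/MS with penta-deuterated internal standards and positive ESI. Low range 0.4/1.0–100 ng/mL using supported liquid extraction, high range 50–1000 ng/mL using protein precipitation. Noncompartmental analysis, geometric means (95% CI), Tmax median (range).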

[4] = tested on: Homo sapiens; assay: Toxicity in healthy human assessed as effect on vital signs parameters at 200 mg, po dosed as single dose; type: organism-based; settings: in vivo
[5] = tested on: Plasma; assay: Drug level in plasma of healthy human treated with [14C]almorexant at 200 mg, po dosed as single dose; type: ADME, organism-based; settings: in vivo
Outline: (§3)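 Plasma from 6 subjects given one 200 mg oral 14C dose, pooled over at least 2 time points and acetonitrile-precipitated. Radio-LC-MS/MS used a C18 column with ammonium formate pH 4.0/acetonitrile gradient and 0.15-min fractions scintillation-counted. Peak radioactivity converted to ng-equivalents/mL to give AUC0-t. Co-eluting metabolites grouped and expressed relative to parent AUC and to total radioactivity.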

[6] = tested on: Homo sapiens; assay: Drug level in healthy human at 200 mg, po dosed as single dose relative to total radioactivity; type: ADME, organism-based; settings: in vivo; outline: as §3
[7] = tested on: Homo sapiens; assay: Tmax in healthy human assessed as total radioactivity at 200 mg, po dosed as single dose; type: ADME, organism-based; settings: in vivo; outline: as §1
[8] = tested on: Plasma; assay: Half life in healthy human plasma assessed as radioactivity at 200 mg, po dosed as single dose; type: ADME, organism-based; settings: in vivo; outline: as §1
[9] = tested on: Homo sapiens; assay: AUC (0 to t) in healthy human assessed as total radioactivity at 200 mg, po dosed as single dose; settings: in vivo
[10] = tested on: Homo sapiens; assay: AUC (0 to t) in healthy human at 200 mg, po dosed as single dose; type: ADME, organism-based, Plasma; settings: in vivo; outline: as §3
[11] = Drug excretion in healthy human feces assessed as total radioactivity at 200 mg, po dosed as single dose; type: ADME, organism-based; settings: in vivo
Outline: (§4)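 Urine collected in 8-h then 24-h intervals, and all feces for 10 days (longer if recovery <90%) after one 200 mg oral 14C dose in 6 fasted males. Urine counted directly by liquid scintillation. Feces homogenized in water, and about 300 mg aliquots combusted before counting, done in triplicate. Stearic acid 14C quality controls were included.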

[12] = Cmax in healthy human at 200 mg, po dosed as single dose; type: ADME, organism-based; set-up: dose 200 mg, route oral; settings: in vivo; outline: as §2
[13] = tested on: Blood; assay: Half life in healthy human whole blood assessed as radioactivity at 200 mg, po dosed as single dose; type: ADME, organism-based; settings: in vivo; outline: as §1
[14] = tested on: Plasma; assay: Cmax in healthy human plasma assessed as radioactivity at 200 mg, po dosed as single dose; type: ADME, organism-based; set-up: dose 200 mg, route oral; settings: in vivo; outline: as §1
[15] = tested on: Homo sapiens; assay: Tlast in healthy human assessed as total radioactivity at 200 mg, po dosed as single dose; type: ADME, organism-based; settings: in vivo
[16] = tested on: Homo sapiens; assay: Toxicity in healthy human at 200 mg, po dosed as single dose; type: organism-based; settings: in vivo
[17] = tested on: Homo sapiens; assay: Toxicity in healthy human assessed as effect on clinical laboratory parameters at 200 mg, po dosed as single dose; type: organism-based; settings: in vivo
[18] = tested on: Plasma; assay: Tmax in healthy human plasma assessed as radioactivity at 200 mg, po dosed as single dose; type: ADME, organism-based; settings: in vivo; outline: as §1
[19] = AUC (0 to infinity) in healthy human at 200 mg, po dosed as single dose; type: ADME, organism-based; set-up: dose 200 mg, route oral, time infinity; settings: plasma; outline: as §2
[20] = Drug excretion in healthy human urine assessed as total radioactivity at 200 mg, po dosed as single dose; type: ADME, organism-based; settings: in vivo; outline: as §4
[21] = tested on: Blood; assay: Cmax in healthy human whole blood assessed as radioactivity at 200 mg, po dosed as single dose; type: ADME, organism-based; set-up: dose 200 mg, route oral; settings: in vivo; outline: as §1
[22] = tested on: Plasma; assay: AUC (0 to infinity) in healthy human plasma assessed as radioactivity at 200 mg, po dosed as single dose; type: ADME, organism-based; set-up: dose 200 mg, time infinity, route oral; settings: in vivo; outline: as §1
[23] = Ratio of drug level in whole blood to plasma in healthy human at 200 mg, po dosed as single dose; type: ADME, organism-based; settings: whole blood and plasma; outline: as §1
[24] = tested on: Homo sapiens; assay: Tlast in healthy human at 200 mg, po dosed as single dose; type: ADME, organism-based; settings: in vivo; outline: as §3
[25] = tested on: Homo sapiens; assay: Toxicity in healthy human assessed as effect on ECG variables parameters at 200 mg, po dosed as single dose; type: organism-based; settings: in vivo
[26] = tested on: Blood; assay: AUC (0 to infinity) in healthy human whole blood assessed as radioactivity at 200 mg, po dosed as single dose; type: ADME, organism-based; set-up: dose 200 mg, route oral, time infinity; settings: in vivo; outline: as §1
[27] = tested on: Homo sapiens; assay: Toxicity in healthy human assessed as incidence of adverse events at 200 mg, po dosed as single dose; type: organism-based; settings: in vivo
[28] = tested on: Blood; assay: Tmax in healthy human whole blood assessed as radioactivity at 200 mg, po dosed as single dose; type: ADME, organism-based; settings: in vivo; outline: as §1
[29] = Tmax in healthy human at 200 mg, po dosed as single dose; type: ADME, organism-based; settings: in vivo; outline: as §2
[30] = tested on: Homo sapiens; assay: Tmax in healthy human treated with [14C]almorexant at 200 mg, po dosed as single dose; type: ADME, organism-based; settings: in vivo; outline: as §2
[31] = tested on: Homo sapiens; assay: Half life in healthy human treated with [14C]almorexant at 200 mg, po dosed as single dose; type: ADME, organism-based; settings: in vivo; outline: as §2
[32] = tested on: Homo sapiens; assay: AUC (0 to infinity) in healthy human treated with [14C]almorexant at 200 mg, po dosed as single dose; type: ADME, organism-based, Plasma; set-up: dose 200 mg, route oral, time infinity; settings: in vivo
[33] = tested on: Homo sapiens; assay: Cmax in healthy human treated with [14C]almorexant at 200 mg, po dosed as single dose; type: ADME, organism-based; set-up: dose 200 mg, route oral; settings: in vivo
[34] = tested on: Homo sapiens; assay: Drug level in healthy human treated with [14C]almorexant at 200 mg, po dosed as single dose relative to almorexant; type: ADME, organism-based; settings: in vivo; outline: as §3
[35] = tested on: Homo sapiens; assay: AUC (0 to t) in healthy human treated with [14C]almorexant at 200 mg, po dosed as single dose; type: ADME, organism-based, Plasma; settings: in vivo; outline: as §3
[36] = tested on: Homo sapiens; assay: Drug level in healthy human treated with [14C]almorexant at 200 mg, po dosed as single dose relative to total radioactivity; type: ADME, organism-based; settings: in vivo; outline: as §3
[37] = tested on: Homo sapiens; assay: Tlast in healthy human treated with [14C]almorexant at 200 mg, po dosed as single dose; type: ADME, organism-based; settings: in vivo; outline: as §3
[38] = Absolute bioavailability in po dosed healthy human; type: ADME, organism-based; settings: in vivo
[39] = Tmax in po dosed healthy human; type: ADME, organism-based; settings: in vivo
[40] = Terminal half life in po dosed healthy human; type: ADME, organism-based; settings: in vivo, read-out: beta t1/2 (converted)
[41] = Tmax in po dosed healthy human receiving additional evening dose; type: ADME, organism-based; settings: in vivo
[42] = Clearance in po dosed healthy human; type: ADME, organism-based; settings: in vivo
[43] = tested on: Homo sapiens; assay: Volume of distribution in po dosed healthy human; type: ADME, organism-based; settings: in vivo

## CNC(=O)[C@@H](c1ccccc1)[n+]1ccc2cc(O)c(OC)cc2c1CCc1ccc(C(F)(F)F)cc1
[1]
  Drug metabolism: metabolite_detected

## CNC(=O)[C@@H](c1ccccc1)N1CCc2cc(O)c(O)cc2[C@@H]1CCc1ccc(C(F)(F)F)cc1
[1]
  Drug metabolism: metabolite_detected

## CNC(=O)[C@@H](c1ccccc1)N1CCc2cc(OC)c(OC)cc2[14C@@H]1CCc1ccc(C(F)(F)F)cc1
[2]
  Cmax: 1050 ng.Eq/ml
[3]
  half-life: 17.8 h
[4]
  Activity: Non-toxic
[5]
  Drug metabolism: metabolite_detected
[6]
  Drug uptake: 0.11%
[7]
  Tmax: 1.6 h
[8]
  t1/2: 78 h
[9]
  AUC(0-t): 54100 ng.Eq.hr/ml
[10]
  AUCt: 61.2 ng.Eq.hr/ml
[11]
  Drug excretion: 38.7%
[12]
  Cmax: 113 ng/mL
[13]
  t1/2: 39 h
[14]
  Cmax: 1060 ng.Eq/ml
[15]
  Tlast: 300 h
[16]
  Activity: Non-toxic
[17]
  Activity: Non-toxic
[18]
  Tmax: 1 h
[19]
  AUC(0-inf): 262 ng·h/mL
[20]
  Drug excretion: 8.34%
[21]
  Cmax: 678 ng.Eq/ml
[22]
  AUC: 51547 ng.Eq.hr/ml
[23]
  blood plasma ratio: 0.51
[24]
  Tlast: 1.6 h
[25]
  Activity: Non-toxic
[26]
  AUC: 26321 ng.Eq.hr/ml
[27]
  Activity: Non-toxic
[28]
  Tmax: 1 h
[1]
  Drug metabolism: metabolite_detected
[29]
  Tmax: 0.8 h

## CNC(=O)[C@@H](c1ccccc1)N1CCc2cc(OC)c(O)cc2[C@@H]1CCc1ccc(C(F)(F)F)cc1
[30]
  Tmax: 1 h
[31]
  t1/2: 21.7 h
[5]
  Drug metabolism: metabolite_detected
[32]
  AUC: 386 ng·h/mL
[33]
  Cmax: 61.4 ng/mL
[1]
  Drug metabolism: metabolite_detected

## CNC(=O)[C@@H](c1ccccc1)N1CCc2cc(O)c(OC)cc2[C@@H]1CCc1ccc(C(F)(F)F)cc1
[30]
  Tmax: 0.8 h
[31]
  t1/2: 22.1 h
[5]
  Drug metabolism: metabolite_detected
[32]
  AUC: 160 ng·h/mL
[33]
  Cmax: 25.7 ng/mL
[1]
  Drug metabolism: metabolite_detected

## COc1cc2c(cc1OC)[C@H](CCc1ccc(C(F)(F)F)cc1)NC[C@H]2O (racemic)
[34]
  Drug uptake: 28.1%
[35]
  AUCt: 17.2 ng.Eq.hr/ml
[36]
  Drug uptake: 0.03%
[37]
  Tlast: 1.6 h
[29]
  Tmax: 1.6 h

## CNC(=O)[C@@H](c1ccccc1)N1CCc2cc(OC)c(OC)cc2[C@@H]1CCc1ccc(C(F)(F)F)cc1 [ALMOREXANT]
[38]
  bioavailability: 11.4%
[39]
  Tmax: 0.8 h
[40]
  half-life: 17.8 h
[41]
  Tmax: 3 h
[42]
  CL/F: 717 mL/min
[43]
  Vd: 683 L
